The text below walks through data of ChEMBL document CHEMBL1127424, “7-azetidinylquinolones as antibacterial agents. 2. Synthesis and biological activity of 7-(2,3-disubstituted-1-azetidinyl)-4-oxoquinoline- and -1,8-naphthyridine-3-carboxylic acids. Properties and structure-activity relationships of quinolones with an azetidine moiety” (J Med Chem, 1994).

In brackets after ≈: the same amount, converted by molar mass.

A short description of series [1]: AUC (0-4 hr) ug/ml/h. Details: time < 4 hr; concentration or dose not given beside the values. The series is classed as ADME, cell-free. To be noted: plasma. The method in brief: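 Mice dosed once orally at 50 mg/kg; blood taken from groups of six mice at 0.5, 1, 2 and 4 h. Serum drug assayed by disk agar diffusion bioassay (Bacillus subtilis ATCC 6633 on Seed Agar, 37 °C, 18 h), giving total activity.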

Series [2] is described as follows: HPLC capacity factor (k'). The series is classed as ADME. The gist of the method: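 Ion-pair reversed-phase HPLC on ODS-2 (10 μm) at 45 °C. Mobile phase: 10 mM sodium heptanesulfonate plus 50 mM KH2PO4 (pH 3.5)–methanol 45:55, 1 mL/min. Samples at 100 μg/mL in DMF, injected in duplicate, UV 280 nm. k' = (tR − t0)/t0.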
The test system of another series is Bacillus cereus. Briefly: In vitro minimum inhibitory concentration for Bacillus cereus ATCC 11778. It is filed as functional. The gist of the method: (§1)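 Serial 2-fold agar dilution in Mueller Hinton medium, run alongside a reference quinolone. Inoculum adjusted to 10⁸ cfu/mL; compound range 0.007–16 μg/mL.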
The test system of the next series is Bacillus subtilis. Briefly: In vitro minimum inhibitory concentration for Bacillus subtilis ATCC 6633. It is filed as functional. The method in brief:
as §1

The subject of a further series is Escherichia coli. Put plainly: In vitro minimum inhibitory concentration for Escherichia coli ATCC 10799. It is filed as functional. The method in brief: as §1
A further series concerns Enterobacter cloacae. Put plainly: In vitro minimum inhibitory concentration for Enterobacter cloacae ATCC 23355. The series is classed as functional.
Another series relates to Klebsiella pneumoniae. Briefly: In vitro minimum inhibitory concentration to inhibit Klebsiella pneumoniae ATCC 10031. It is filed as functional. The method in brief: as §1
The next series relates to Morganella morganii. Briefly: In vitro minimum inhibitory concentration for Morganella morganii ATCC 8019. It is filed as functional. The gist of the method:
as §1

Another series concerns Proteus vulgaris. Put plainly: In vitro minimum inhibitory concentration for Proteus vulgaris ATCC 8427. The series is classed as functional. The gist of the method:
as §1

Series [3] concerns Staphylococcus epidermidis. Briefly: In vitro minimum inhibitory concentration for Staphylococcus epidermidis ATCC 155-1. The series is classed as functional. The gist of the method: as §1
The test system of a further series is Staphylococcus aureus. Put plainly: In vitro minimum inhibitory concentration for Staphylococcus aureus ATCC 25178. It is filed as functional. The gist of the method: as §1
In a further series the test system is Enterococcus faecalis. Briefly: In vitro minimum inhibitory concentration for Streptococcus faecalis ATCC 10541. The series is classed as functional. The method in brief:
as §1

The next series concerns Pseudomonas aeruginosa. Put plainly: In vitro minimum inhibitory concentration for Pseudomonas aeruginosa ATCC 10145. The series is classed as functional. The method in brief:
as §1

Series [4] deals with Mus musculus. Put plainly: Evaluation of efficacy on systemic infections Escherichia coli HM-42, after oral administration in mice. It is filed as functional. The method in brief: (§2)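 Single oral dose given immediately after infection, one of four doses per group, chosen from in vitro activity. Survival scored after one week. ED50 (total mg/kg protecting 50%) interpolated from survival rates.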

For series [5], the system named is Mus musculus. Put plainly: Evaluation of efficacy on systemic infections Pseudomonas aeruginosa HS-116, after oral administration in mice. The series is classed as functional. The gist of the method: as §2
In series [6] the test system is Mus musculus. Put plainly: Evaluation of efficacy on systemic infections Staphylococcus aureus HS-93, after oral administration in mice. The series is classed as functional. The gist of the method: as §2
The nature of series [7]: Solubility (buffer pH 7.4). The settings on record: read-out: S. It is filed as physicochemical. The method in brief:
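Excess solid shaken in 0.05 M phosphate buffer pH 7.4 for 24 h at 25 °C. Suspension filtered through 0.22 μm, discarding the first portion. Filtrate diluted in 0.1 N HCl or 0.1 N NaOH and read by UV at the compound's absorbance maximum.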

For the molecule `C[C@H]1[C@H](N)CN1c1nc2c(cc1F)c(=O)c(C(=O)O)cn2C(C)(C)C`, the AUC in [1] was determined as 16500 ng·h/mL. The “Log k'” value in [2] was found to be 0.1644. Further, the minimum inhibitory concentration (MIC) in the series with Bacillus cereus was 0.12 µg/mL (≈ 0.344 µM); with Bacillus subtilis it was 0.015 µg/mL (≈ 0.0431 µM); in the series on Escherichia coli it was 0.06 µg/mL (≈ 0.172 µM); against Enterobacter cloacae, 0.06 µg/mL (≈ 0.172 µM); against Klebsiella pneumoniae it was 0.015 µg/mL (≈ 0.0431 µM); in the series on Morganella morganii it was 0.12 µg/mL (≈ 0.344 µM). Moreover, the MIC with Proteus vulgaris is 0.25 µg/mL (≈ 0.718 µM); in series [3] it was 0.12 µg/mL (≈ 0.344 µM); against Staphylococcus aureus, 0.12 µg/mL (≈ 0.344 µM); in the series with Enterococcus faecalis, 1 µg/mL (≈ 2.87 µM); against Pseudomonas aeruginosa, 2 µg/mL (≈ 5.74 µM).
Molecule `CCNC[C@H]1CN(c2cc3c(cc2F)c(=O)c(C(=O)O)cn3C2CC2)[C@@H]1C` gave an AUC in series [1] of 3200 ng·h/mL. Besides, the “Log k'” value in [2] is reported as -0.0042. In addition, the MIC was 1 µg/mL (≈ 2.68 µM) with Bacillus cereus; 0.06 µg/mL (≈ 0.161 µM) in the series with Bacillus subtilis; 0.12 µg/mL (≈ 0.321 µM) against Escherichia coli; 0.12 µg/mL (≈ 0.321 µM) in the series on Enterobacter cloacae; 0.06 µg/mL (≈ 0.161 µM) in the series with Klebsiella pneumoniae; 0.5 µg/mL (≈ 1.34 µM) against Morganella morganii. Also, the MIC came out at 1 µg/mL (≈ 2.68 µM) in the series on Proteus vulgaris; 0.5 µg/mL (≈ 1.34 µM) in series [3]; 0.5 µg/mL (≈ 1.34 µM) against Staphylococcus aureus; 4 µg/mL (≈ 10.7 µM) with Enterococcus faecalis; 4 µg/mL (≈ 10.7 µM) in the series with Pseudomonas aeruginosa. Also, the values for the ED50 with Mus musculus [4], in the series on Mus musculus [5] and with Mus musculus [6] were 28.4 mg/kg, 265 mg/kg and 60.5 mg/kg, respectively.
Consider `C[C@H]1[C@H](N)CN1c1nc2c(cc1F)c(=O)c(C(=O)O)cn2-c1ccc(F)cc1`, for which, in series [2], the “Log k'” value is reported as 0.0681. Moreover, the MIC worked out at 0.25 µg/mL (≈ 0.647 µM) against Bacillus cereus; 0.06 µg/mL (≈ 0.155 µM) against Bacillus subtilis; 0.12 µg/mL (≈ 0.311 µM) with Escherichia coli; 0.12 µg/mL (≈ 0.311 µM) against Enterobacter cloacae; 0.06 µg/mL (≈ 0.155 µM) in the series on Klebsiella pneumoniae; 0.25 µg/mL (≈ 0.647 µM) against Morganella morganii. The minimum inhibitory concentration (MIC) worked out at 2 µg/mL (≈ 5.18 µM) with Proteus vulgaris; 0.25 µg/mL (≈ 0.647 µM) in series [3]; 0.25 µg/mL (≈ 0.647 µM) against Staphylococcus aureus; 4 µg/mL (≈ 10.4 µM) against Enterococcus faecalis; 2 µg/mL (≈ 5.18 µM) with Pseudomonas aeruginosa. Besides, the ED50 was 3.1 mg/kg with Mus musculus [4], more than 400 mg/kg with Mus musculus [5] and 11.9 mg/kg with Mus musculus [6].
Consider `C[C@H]1[C@H](N)CN1c1cc2c(cc1F)c(=O)c1c(=O)[nH]sc1n2C1CC1`, for which the AUC in series [1] was determined as 16200 ng·h/mL. For the same molecule, the “Log k'” value in series [2] is 0.065. Besides, the MIC in the series on Bacillus cereus turned out to be 0.06 µg/mL (≈ 0.166 µM); against Bacillus subtilis it was 0.015 µg/mL (≈ 0.0416 µM); against Escherichia coli, 0.03 µg/mL (≈ 0.0832 µM); with Enterobacter cloacae it was 0.015 µg/mL (≈ 0.0416 µM); in the series on Klebsiella pneumoniae it was 0.015 µg/mL (≈ 0.0416 µM); against Morganella morganii, 0.03 µg/mL (≈ 0.0832 µM). Also, the minimum inhibitory concentration (MIC) against Proteus vulgaris turned out to be 0.12 µg/mL (≈ 0.333 µM); in [3], 0.03 µg/mL (≈ 0.0832 µM); in the series with Staphylococcus aureus, 0.06 µg/mL (≈ 0.166 µM); in the series on Enterococcus faecalis, 0.25 µg/mL (≈ 0.694 µM); against Pseudomonas aeruginosa it was 0.25 µg/mL (≈ 0.694 µM).
`C[C@H]1N(c2cc3c(cc2F)c(=O)c(C(=O)O)cn3C2CC2)C[C@]1(C)N` came in with an AUC in [1] of 3800 ng·h/mL. For the same molecule, the “Log k'” value in series [2] is listed as 0.1421. Also, the solubility in [7] came to 1.3 µg/mL (≈ 3.76 µM). Moreover, the MIC is 0.25 µg/mL (≈ 0.724 µM) with Bacillus cereus; 0.015 µg/mL (≈ 0.0434 µM) in the series on Bacillus subtilis; 0.06 µg/mL (≈ 0.174 µM) in the series with Escherichia coli; 0.015 µg/mL (≈ 0.0434 µM) against Enterobacter cloacae; 0.03 µg/mL (≈ 0.0869 µM) with Klebsiella pneumoniae; 0.06 µg/mL (≈ 0.174 µM) in the series with Morganella morganii. The minimum inhibitory concentration (MIC) in the series with Proteus vulgaris was determined as 0.25 µg/mL (≈ 0.724 µM); in series [3] it was 0.12 µg/mL (≈ 0.347 µM); in the series with Staphylococcus aureus, 0.25 µg/mL (≈ 0.724 µM); against Enterococcus faecalis, 2 µg/mL (≈ 5.79 µM); against Pseudomonas aeruginosa, 2 µg/mL (≈ 5.79 µM).
In series [1], `CC[C@H]1[C@@H](N)CN1c1c(F)cc2c(=O)c(C(=O)O)cn(C3CC3)c2c1F` returned an AUC of 14700 ng·h/mL. Besides, the “Log k'” value in [2] stood at 0.1399. The solubility in [7] came out at 55.9 µg/mL (≈ 154 µM). The minimal inhibitory concentration (MIC) against Bacillus cereus came out at 0.12 µg/mL (≈ 0.33 µM); against Bacillus subtilis, 0.015 µg/mL (≈ 0.0413 µM); against Escherichia coli, 0.12 µg/mL (≈ 0.33 µM); in the series with Enterobacter cloacae, 0.12 µg/mL (≈ 0.33 µM); against Klebsiella pneumoniae, 0.015 µg/mL (≈ 0.0413 µM); in the series on Morganella morganii it was 0.12 µg/mL (≈ 0.33 µM). Moreover, the MIC against Proteus vulgaris is 0.25 µg/mL (≈ 0.688 µM); in [3] it was 0.12 µg/mL (≈ 0.33 µM); in the series with Staphylococcus aureus it was 0.12 µg/mL (≈ 0.33 µM); with Enterococcus faecalis, 2 µg/mL (≈ 5.5 µM); in the series on Pseudomonas aeruginosa, 2 µg/mL (≈ 5.5 µM).

In general, AUC refers to the area under the concentration-time curve, a measure of exposure. The MIC is the lowest concentration found to suppress growth. One may read the ED50 as the midpoint of the dose-response relation.
